Molecular target: LigAB (Sphingobium sp. SYK-6, UniProt P22635+P22636)
Test: inhibition of PCA dioxygenation, O2 consumption, Clark-type electrode
Assay type: biochemical
Conditions: read-out: % inhibition ^b
Outline: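 Anaerobically purified LigAB (His-tag removed) started the reaction at 3–7 nM final. Reactions ran in air-saturated 50 mM Tris pH 7.5 at 25 °C with 500 μM PCA plus 1 mM test compound, read by O2 consumption. Percent inhibition came from comparing rates with those of PCA-only assays run directly before and after.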

Chain of LigAB (P22635 whole entry): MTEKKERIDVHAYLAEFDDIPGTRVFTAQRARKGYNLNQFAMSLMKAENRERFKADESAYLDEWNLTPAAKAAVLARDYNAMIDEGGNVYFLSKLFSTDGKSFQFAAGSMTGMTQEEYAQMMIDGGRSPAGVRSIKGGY
Chain of LigAB (P22636 whole entry): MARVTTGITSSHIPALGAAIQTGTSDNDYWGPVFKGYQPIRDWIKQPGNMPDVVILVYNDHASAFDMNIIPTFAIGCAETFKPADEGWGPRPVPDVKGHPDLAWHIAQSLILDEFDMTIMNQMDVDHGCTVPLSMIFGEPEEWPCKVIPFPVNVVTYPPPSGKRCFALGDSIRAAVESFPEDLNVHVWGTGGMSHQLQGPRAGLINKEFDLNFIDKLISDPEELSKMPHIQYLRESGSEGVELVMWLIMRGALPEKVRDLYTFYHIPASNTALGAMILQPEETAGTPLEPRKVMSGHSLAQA

Structure (SMILES) | inhibition at 1000 µM [%]
O=[N+]([O-])c1ccc(O)c(O)c1 [4-nitrocatechol] | 31
Cc1ccc(O)c(O)c1 [4-methylcatechol] | 28
